Laboratory results taken from ChEMBL document CHEMBL1142308, “Synthesis and structure-activity relationships of N-(3-phenylpropyl)-N'-benzylpiperazines: Potent ligands for sigma1 and sigma2 receptors” (Bioorg Med Chem, 2008).

Experiments:
[1] = target: T1, Sigma non-opioid intracellular receptor 1 (Cavia porcellus, UniProt Q60492); assay: Displacement of [3H](+)-PTZ from sigma1 receptor in Hartley guinea pig brain
[2] = Displacement of [3H]DTG from sigma2 receptor in Hartley guinea pig brain; design: species or system Cavia porcellus
[3] = target: Delta-type opioid receptor (Mus musculus) (UniProt P32300); assay: Displacement of [3H]NTI from delta opioid receptor in mouse brain; assay type: tissue-based; design: concentration or dose not given beside the values
In short: (§1)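 Brain membranes came from guinea pig for mu and kappa and from mouse for delta. Radioligands were [3H]DAMGO (mu), [3H]NTI (delta) and [3H]U69,593 (kappa). The read-out is percent displacement of radioligand binding at a single concentration of 1–2 of test compound.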

[4] = target: Mu-type opioid receptor (Cavia porcellus) (UniProt P97266); assay: Displacement of [3H]DAMGO from mu opioid receptor in guinea pig brain; design: concentration or dose not given beside the values; in short: as §1
[5] = target: Kappa-type opioid receptor (Cavia porcellus) (UniProt P41144); assay: Displacement of [3H]U69593 from kappa opioid receptor in guinea pig brain; design: concentration or dose not given beside the values; in short: as §1
[6] = species on record: Cavia porcellus; assay: Ratio of Ki for sigma2 receptor in Hartley guinea pig brain to Ki for sigma1 receptor in Hartley guinea pig brain
In short: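 Selectivity is expressed as the sigma2/sigma1 Ki ratio. The sigma1 Ki comes from [3H](+)-pentazocine displacement and the sigma2 Ki from [3H]DTG displacement, both in guinea pig brain. Each Ki is from Cheng-Prusoff, using Kd 2.3 nM and 23.9 nM respectively, with duplicates repeated 3–6 times.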

[7] = Binding affinity to sigma receptor
[8] = target: T2, 5-hydroxytryptamine receptor 1A (Homo sapiens, UniProt P08908); assay: Binding affinity to 5HT1A receptor
T2 sequence (P08908 whole entry): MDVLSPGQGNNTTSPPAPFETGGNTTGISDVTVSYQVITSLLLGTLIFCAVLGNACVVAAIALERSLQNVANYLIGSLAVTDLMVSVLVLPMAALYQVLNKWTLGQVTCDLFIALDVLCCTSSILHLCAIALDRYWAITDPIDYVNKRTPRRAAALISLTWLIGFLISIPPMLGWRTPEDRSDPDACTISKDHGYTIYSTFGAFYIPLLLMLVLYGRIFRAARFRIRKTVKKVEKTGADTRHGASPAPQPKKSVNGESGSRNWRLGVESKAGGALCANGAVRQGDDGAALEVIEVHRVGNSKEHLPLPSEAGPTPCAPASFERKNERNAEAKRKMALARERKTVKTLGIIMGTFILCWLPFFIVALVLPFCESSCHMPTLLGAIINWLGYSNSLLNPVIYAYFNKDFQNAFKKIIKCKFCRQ

[9] = target: D(2) dopamine receptor (Homo sapiens, UniProt P14416); assay: Binding affinity to dopamine D2 receptor
[10] = target: T1, Sigma non-opioid intracellular receptor 1; assay: Displacement of [3H]pentazocine from sigma1 receptor in guinea pig membrane; assay type: cell membranes
[11] = target: T1, Sigma non-opioid intracellular receptor 1; assay: Displacement of [3H]pentazocine from sigma1 receptor in guinea pig membrane in presence of phenytoin; assay type: cell membranes
In short: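 [3H](+)-pentazocine sigma1 binding run as the standard assay, but with phenytoin in 0.15 M NaOH vehicle added to every tube; parallel controls received NaOH only. Trials performed in duplicate, 3–5 trials; ratio of IC50 with versus without phenytoin used for agonist/antagonist profiling.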

[12] = target: Sigma non-opioid intracellular receptor 1 (Cavia porcellus) (UniProt Q60492); assay: Ratio of IC50 for sigma1 receptor in absence of phenytoin to in presence of phenytoin in guinea pig membrane; assay type: cell membranes
In short: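 Sigma1 competition binding against [3H](+)-pentazocine in guinea pig brain homogenates, with phenytoin in 0.15 M NaOH vehicle added to every tube, alongside controls given only 0.15 M NaOH. Incubation medium was pH 7.44 at 37 °C with the NaOH additions. Ratio is IC50 without phenytoin over IC50 with it. Run in duplicate, repeated 3–6 times.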

Kappa-type opioid receptor (Cavia porcellus), sequence (P41144 whole entry): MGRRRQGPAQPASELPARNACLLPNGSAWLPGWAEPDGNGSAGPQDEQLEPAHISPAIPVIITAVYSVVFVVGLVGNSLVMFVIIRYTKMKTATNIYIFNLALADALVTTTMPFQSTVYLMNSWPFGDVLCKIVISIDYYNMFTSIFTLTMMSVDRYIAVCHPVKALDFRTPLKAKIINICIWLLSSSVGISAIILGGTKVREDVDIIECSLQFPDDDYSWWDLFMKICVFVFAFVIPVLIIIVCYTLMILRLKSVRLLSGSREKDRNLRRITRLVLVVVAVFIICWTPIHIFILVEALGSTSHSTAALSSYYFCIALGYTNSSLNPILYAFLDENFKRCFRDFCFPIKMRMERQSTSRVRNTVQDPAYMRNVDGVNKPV
Mu-type opioid receptor (Cavia porcellus), sequence (P97266 whole entry): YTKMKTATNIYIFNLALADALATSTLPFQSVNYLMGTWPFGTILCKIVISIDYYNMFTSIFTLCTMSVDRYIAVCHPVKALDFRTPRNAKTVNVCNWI
T1 sequence (Q60492 whole entry): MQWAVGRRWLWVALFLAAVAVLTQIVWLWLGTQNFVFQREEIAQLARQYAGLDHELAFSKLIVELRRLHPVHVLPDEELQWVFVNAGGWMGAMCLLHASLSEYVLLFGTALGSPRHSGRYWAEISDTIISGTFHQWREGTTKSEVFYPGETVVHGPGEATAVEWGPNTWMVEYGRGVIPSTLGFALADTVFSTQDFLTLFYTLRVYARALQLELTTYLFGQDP
Delta-type opioid receptor (Mus musculus), sequence (P32300 whole entry): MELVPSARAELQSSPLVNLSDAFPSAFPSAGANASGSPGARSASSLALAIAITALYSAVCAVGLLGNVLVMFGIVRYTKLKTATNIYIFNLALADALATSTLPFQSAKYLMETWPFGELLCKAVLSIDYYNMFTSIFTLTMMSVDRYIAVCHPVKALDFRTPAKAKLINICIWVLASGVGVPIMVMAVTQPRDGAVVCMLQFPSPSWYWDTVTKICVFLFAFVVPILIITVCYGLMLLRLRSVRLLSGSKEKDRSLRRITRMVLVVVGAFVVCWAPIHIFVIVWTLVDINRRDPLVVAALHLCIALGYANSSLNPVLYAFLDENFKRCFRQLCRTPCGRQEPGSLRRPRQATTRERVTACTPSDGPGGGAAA
D(2) dopamine receptor, sequence (P14416 whole entry): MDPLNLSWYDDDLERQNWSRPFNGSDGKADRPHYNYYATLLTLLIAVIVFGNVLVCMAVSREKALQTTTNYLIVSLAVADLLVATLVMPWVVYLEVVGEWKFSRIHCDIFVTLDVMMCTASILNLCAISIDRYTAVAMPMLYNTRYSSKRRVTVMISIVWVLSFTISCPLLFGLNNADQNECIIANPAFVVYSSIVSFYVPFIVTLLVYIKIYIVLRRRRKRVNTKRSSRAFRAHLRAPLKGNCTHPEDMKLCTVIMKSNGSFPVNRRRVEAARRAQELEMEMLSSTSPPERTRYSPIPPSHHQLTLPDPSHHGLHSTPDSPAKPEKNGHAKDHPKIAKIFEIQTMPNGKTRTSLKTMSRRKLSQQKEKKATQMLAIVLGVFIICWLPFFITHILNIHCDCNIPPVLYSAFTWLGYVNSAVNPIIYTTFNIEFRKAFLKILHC
Sigma non-opioid intracellular receptor 1 (Cavia porcellus), sequence (Q60492 whole entry): as the sequence (Q60492 whole entry) above

COc1ccc(CN2CCN(CCCc3ccccc3)CC2)cc1
Ki [1]: 0.76 nM
Ki [2]: 32.8 nM
Activity [3]: < 5%
Activity [4]: < 5%
Activity [5]: < 5%
Ratio Ki [6]: 43.2

O=[N+]([O-])c1ccccc1CN1CCN(CCCc2ccccc2)CC1
Ki [1]: 2.8 nM
Ki [2]: 3.79 nM
Activity [3]: < 5%
Activity [4]: < 5%
Activity [5]: < 5%
Ratio Ki [6]: 1.4

c1ccc(CCCN2CCN(Cc3ccccc3)CC2)cc1
Ki [1]: 0.66 nM
Ki [2]: 34.3 nM
Activity [3]: < 5%
Activity [4]: < 5%
Activity [5]: < 5%
Ratio Ki [6]: 52
IC50 [7]: 20 nM
IC50 [8]: > 100 nM
IC50 [9]: > 100 nM
IC50 [10]: 1.47 nM
IC50 [11]: 1.89 nM
Ratio IC50 [12]: 0.8

Brc1ccccc1CN1CCN(CCCc2ccccc2)CC1
Ki [1]: 0.6 nM
Ki [2]: 4.12 nM
Activity [3]: < 5%
Activity [4]: < 5%
Activity [5]: < 5%
Ratio Ki [6]: 6.9

COc1cccc(CN2CCN(CCCc3ccccc3)CC2)c1
Ki [1]: 0.87 nM
Ki [2]: 14.2 nM
Activity [3]: < 5%
Activity [4]: < 5%
Activity [5]: < 5%
Ratio Ki [6]: 16.3

Ic1cccc(CN2CCN(CCCc3ccccc3)CC2)c1
Ki [1]: 0.39 nM
Ki [2]: 1.03 nM
Activity [3]: < 5%
Activity [4]: < 5%
Activity [5]: < 5%
Ratio Ki [6]: 2.6

O=[N+]([O-])c1ccc(CN2CCN(CCCc3ccccc3)CC2)cc1
Ki [1]: 0.37 nM
Ki [2]: 3.29 nM
Activity [3]: < 5%
Activity [4]: < 5%
Activity [5]: < 5%
Ratio Ki [6]: 8.9

COc1ccc2c(c1)[C@]13CCCC[C@@H]1[C@H](C2)N(C)CC3 [DEXTROMETHORPHAN]
IC50 [10]: 232 nM
IC50 [11]: 15.2 nM

Cc1ccc(CN2CCN(CCCc3ccccc3)CC2)cc1
Ki [1]: 1.17 nM
Ki [2]: 17.5 nM
Activity [3]: < 5%
Activity [4]: < 5%
Activity [5]: < 5%
Ratio Ki [6]: 15

COc1ccc(CCN2CCN(CCCc3ccccc3)CC2)cc1OC [[11C]SA4503]
Ki [2]: 89.5 nM

O=[N+]([O-])c1cccc(CN2CCN(CCCc3ccccc3)CC2)c1
Ki [1]: 0.93 nM
Ki [2]: 1.59 nM
Activity [3]: < 5%
Activity [4]: < 5%
Activity [5]: < 5%
Ratio Ki [6]: 1.7

Fc1cccc(CN2CCN(CCCc3ccccc3)CC2)c1
Ki [1]: 1.36 nM
Ki [2]: 13.8 nM
Activity [3]: < 5%
Activity [4]: < 5%
Activity [5]: < 5%
Ratio Ki [6]: 10.2
